What was measured:
[1] = biological target: T1, Amine oxidase [flavin-containing] A (Rattus norvegicus, UniProt P21396); assay: Inhibitory activity against Monoamine oxidase A at 1 uM
T1 sequence (P21396 whole entry): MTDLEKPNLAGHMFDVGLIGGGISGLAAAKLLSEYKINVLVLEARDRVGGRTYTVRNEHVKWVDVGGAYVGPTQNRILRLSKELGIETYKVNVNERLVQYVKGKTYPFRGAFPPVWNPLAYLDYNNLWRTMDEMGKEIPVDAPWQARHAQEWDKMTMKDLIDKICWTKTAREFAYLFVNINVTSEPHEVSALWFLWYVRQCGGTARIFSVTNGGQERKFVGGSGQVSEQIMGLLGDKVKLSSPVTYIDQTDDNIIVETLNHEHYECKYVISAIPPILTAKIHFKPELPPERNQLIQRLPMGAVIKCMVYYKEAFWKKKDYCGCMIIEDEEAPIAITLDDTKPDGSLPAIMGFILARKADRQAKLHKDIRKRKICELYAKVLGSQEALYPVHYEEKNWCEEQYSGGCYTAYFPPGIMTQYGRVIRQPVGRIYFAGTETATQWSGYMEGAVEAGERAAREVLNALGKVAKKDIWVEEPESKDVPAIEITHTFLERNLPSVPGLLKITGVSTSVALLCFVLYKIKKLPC
How it was run: (§1)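 Rat brain mitochondrial MAO extract preincubated with inhibitor 15 min at 37 °C in 50 mM potassium phosphate pH 7.4. [3H]serotonin added at 0.2 μM final, then 20 min incubation. Pargyline 2 mM blanks. Stopped with HCl, products extracted into ethyl acetate/toluene and counted radiometrically. Triplicates; IC50 from mean % inhibition vs log concentration.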

[2] = biological target: T1, Amine oxidase [flavin-containing] A; assay: Inhibitory concentration against rat brain mitochondrial monoamine oxidase A; how it was run: as §1
[3] = biological target: T1, Amine oxidase [flavin-containing] A; assay: Inhibition of the enzyme Monoamine oxidase A which was not completely reverserved after 24 hr of dialysis
How it was run: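 Reversibility: MAO extract preincubated with or without inhibitor 15 min at 37 °C, in duplicate, then dialysed 24 h at 4 °C with shaking against 0.1 M potassium phosphate pH 7.4, 5% sucrose, 1 mM dithiothreitol, buffer changed ca. 3 and 19 h. Undialysed portions held at 4 °C; both assayed together for MAO activity.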

[4] = biological target: T2, Amine oxidase [flavin-containing] B (Rattus norvegicus, UniProt P19643); assay: Inhibitory activity against rat brain mitochondrial Monoamine oxidase B at 0.003 uM
T2 sequence (P19643 whole entry): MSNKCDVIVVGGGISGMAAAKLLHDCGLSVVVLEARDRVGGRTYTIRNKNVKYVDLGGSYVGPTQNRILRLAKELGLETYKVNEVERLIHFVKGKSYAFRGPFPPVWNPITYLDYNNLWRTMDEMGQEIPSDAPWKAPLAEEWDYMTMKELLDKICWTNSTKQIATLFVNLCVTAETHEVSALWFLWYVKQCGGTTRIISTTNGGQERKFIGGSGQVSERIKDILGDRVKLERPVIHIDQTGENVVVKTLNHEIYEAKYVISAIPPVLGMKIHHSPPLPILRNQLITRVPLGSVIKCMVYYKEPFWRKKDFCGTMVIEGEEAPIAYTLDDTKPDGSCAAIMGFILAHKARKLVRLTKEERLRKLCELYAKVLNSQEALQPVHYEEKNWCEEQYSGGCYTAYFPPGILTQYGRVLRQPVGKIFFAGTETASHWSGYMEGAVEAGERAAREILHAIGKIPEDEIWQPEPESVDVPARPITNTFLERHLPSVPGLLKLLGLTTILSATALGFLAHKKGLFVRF
How it was run: as §1, with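 “[14C]phenethylamine” for “[3H]serotonin”, “10” for “0.2”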

[5] = biological target: T2, Amine oxidase [flavin-containing] B; assay: Inhibitory activity against rat brain mitochondrial Monoamine oxidase B; NS=not significant at 0.001 uM
How it was run: as §1, with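 “[14C]phenethylamine” for “[3H]serotonin”, “10” for “0.2”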

[6] = biological target: T1, Amine oxidase [flavin-containing] A; assay: Inhibitory concentration against Monoamine oxidase A
How it was run: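 Rat brain mitochondrial MAO extract was preincubated ± inhibitor 15 min at 37 °C in 50 mM potassium phosphate (pH 7.4), then given [3H]serotonin at 0.2 μM final for 20 min. Blanks contained 2 mM pargyline. Products went into ethyl acetate/toluene for scintillation counting. Triplicates per concentration; IC50 extrapolated from mean % inhibition vs log concentration plots.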

[7] = biological target: T2, Amine oxidase [flavin-containing] B; assay: Inhibitory activity against Monoamine oxidase B at 1 uM
How it was run: as §1, with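 “[14C]phenethylamine” for “[3H]serotonin”, “10” for “0.2”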

[8] = biological target: T2, Amine oxidase [flavin-containing] B; assay: Inhibitory activity against rat brain mitochondrial Monoamine oxidase B at 0.03 uM
How it was run: as §1, with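 “[14C]phenethylamine” for “[3H]serotonin”, “10” for “0.2”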

[9] = biological target: T2, Amine oxidase [flavin-containing] B; assay: Inhibitory activity against rat brain mitochondrial Monoamine oxidase B at 3 uM
How it was run: as §1, with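 “[14C]phenethylamine” for “[3H]serotonin”, “10” for “0.2”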

[10] = biological target: T1, Amine oxidase [flavin-containing] A; assay: Inhibitory concentration against rat brain mitochondrial Monoamine oxidase A at 3 uM; how it was run: as §1
[11] = biological target: T2, Amine oxidase [flavin-containing] B; assay: Inhibitory activity against rat brain mitochondrial Monoamine oxidase B at 0.5 uM
How it was run: as §1, with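 “[14C]phenethylamine” for “[3H]serotonin”, “10” for “0.2”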

[12] = biological target: T1, Amine oxidase [flavin-containing] A; assay: Inhibition of the enzyme Monoamine oxidase A which was not completely reverserved after 24 hr of dialysis after 25 mg/kg po administration *; format: organism-based; set-up: dose 25 mg/kg, route oral; conditions: in vivo
[13] = biological target: T2, Amine oxidase [flavin-containing] B; assay: Inhibitory activity against rat brain mitochondrial Monoamine oxidase B; NS=not significant ta 1 uM
How it was run: as §1, with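 “[14C]phenethylamine” for “[3H]serotonin”, “10” for “0.2”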

[14] = biological target: T2, Amine oxidase [flavin-containing] B; assay: Inhibitory activity against rat brain mitochondrial Monoamine oxidase B at 50 uM
How it was run: as §1, with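 “[14C]phenethylamine” for “[3H]serotonin”, “10” for “0.2”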

[15] = biological target: T2, Amine oxidase [flavin-containing] B; assay: Inhibitory activity against rat brain mitochondrial Monoamine oxidase B at 0.2 uM
How it was run: as §1, with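 “[14C]phenethylamine” for “[3H]serotonin”, “10” for “0.2”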

[16] = biological target: T2, Amine oxidase [flavin-containing] B; assay: Inhibitory activity against rat brain mitochondrial Monoamine oxidase B 0.1(uM)
How it was run: as §1, with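 “[14C]phenethylamine” for “[3H]serotonin”, “10” for “0.2”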

[17] = biological target: T1, Amine oxidase [flavin-containing] A; assay: Inhibition of the enzyme MAO A which was not completely reverserved after 24 hr of dialysis after po administration to rat (brain); format: organism-based; conditions: in vivo
[18] = biological target: T1, Amine oxidase [flavin-containing] A; assay: Inhibitory concentration against rat brain mitochondrial Monoamine oxidase A at <5 uM; how it was run: as §1
[19] = biological target: T2, Amine oxidase [flavin-containing] B; assay: Inhibitory activity against rat brain mitochondrial Monoamine oxidase B
How it was run: as §1, with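 “[14C]phenethylamine” for “[3H]serotonin”, “10” for “0.2”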

[20] = biological target: T1, Amine oxidase [flavin-containing] A; assay: Inhibitory activity against rat brain mitochondrial Monoamine oxidase A (Expt 2)
[21] = biological target: T2, Amine oxidase [flavin-containing] B; assay: Inhibitory activity against rat brain mitochondrial Monoamine oxidase B;NS=not significant at 0.1 uM
How it was run: as §1, with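 “[14C]phenethylamine” for “[3H]serotonin”, “10” for “0.2”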

[22] = biological target: T1, Amine oxidase [flavin-containing] A; assay: Inhibitory concentration against rat brain mitochondrial Monoamine oxidase A (Expt 1); how it was run: as §1
[23] = biological target: T1, Amine oxidase [flavin-containing] A; assay: Inhibition of the enzyme Monoamine oxidase A which was not completely reverserved after 24 hr of dialysis after 20 mg/kg po administration; format: organism-based; set-up: dose 20 mg/kg, route oral; conditions: in vivo
[24] = biological target: T2, Amine oxidase [flavin-containing] B; assay: Inhibitory activity against Monoamine oxidase B; NS=not significant at 0.001 uM
How it was run: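 Rat brain mitochondrial MAO extract preincubated with or without inhibitor 15 min at 37 °C in 50 mM potassium phosphate, pH 7.4. [14C]phenethylamine was then added to 10 μM final and incubated 20 min. Blanks contained 2 mM pargyline. Products were extracted into ethyl acetate/toluene and counted by scintillation. Triplicates at each inhibitor concentration; mean percent inhibition.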

[25] = biological target: T2, Amine oxidase [flavin-containing] B; assay: Inhibitory activity against rat brain mitochondrial Monoamine oxidase B;NS=not significant at 1 uM
How it was run: as §1, with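 “[14C]phenethylamine” for “[3H]serotonin”, “10” for “0.2”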

[26] = biological target: T2, Amine oxidase [flavin-containing] B; assay: Inhibitory activity against rat brain mitochondrial Monoamine oxidase B at 0.0 uM
How it was run: as §1, with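 “[14C]phenethylamine” for “[3H]serotonin”, “10” for “0.2”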

[27] = biological target: T2, Amine oxidase [flavin-containing] B; assay: Inhibitory activity against rat brain mitochondrial Monoamine oxidase B; NS=not significant at 1 uM
How it was run: as §1, with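 “[14C]phenethylamine” for “[3H]serotonin”, “10” for “0.2”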

[28] = biological target: T1, Amine oxidase [flavin-containing] A; assay: Inhibitory concentration against rat brain mitochondrial Monoamine oxidase A at 0.5 uM; how it was run: as §1
[29] = biological target: T2, Amine oxidase [flavin-containing] B; assay: Inhibitory activity against rat brain mitochondrial Monoamine oxidase B at 0.1 uM
How it was run: as §1, with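 “[14C]phenethylamine” for “[3H]serotonin”, “10” for “0.2”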

c1ccc2c(c1)cc(C1=NCCN1)c1ccccc12 showed an inhibition at 1 µM [1] of 30%.

Work on CCCOc1ccc2c(c1)C(=O)c1ccc(-c3nnn(C)n3)cc1S2(=O)=O yielded an IC50 [2] of 2 nM, a Reversible [3] of 0% and an inhibition at 0.003 µM [4] of -13%.

With Cc1ccc2c(c1)C(=O)c1ccc(-c3nnc(C)o3)cc1S2(=O)=O the IC50 [2] was 2 nM, the Reversible [3] was 10% and the IC50 [5] was “Not Active”.

Molecule c1ccc2c(c1)Sc1ccc(C3=NCCN3)cc1S2 has an IC50 [6] of 300 nM and an inhibition at 1 µM [7] of 31%.

In the case of CN(C)c1ccc2c(c1)C(=O)c1ccc(C3=NCCN3)cc1S2(=O)=O, the IC50 [2] is reported as 20 nM, the Reversible [3] is reported as 21% and the inhibition at 0.03 µM [8] is reported as 8%.

Work on c1ccc2c(c1)[nH]c1cc(C3=NCCN3)ccc12 yielded an inhibition at 3 µM [9] of 38% and an inhibition at 3 µM [10] of 33%.

With COc1nc(-c2ccc3c(c2)S(=O)(=O)c2ccccc2C3=O)no1 the IC50 [2] was 80 nM and the inhibition at 0.5 µM [11] was 23%.

Cc1nnc(-c2ccc3c(c2)S(=O)(=O)c2ccccc2C3=O)o1 was tested, and the IC50 [2] was 2 nM, the Reversible [12] was 33% and the IC50 [13] was “Not Active”.

Molecule Cn1nnc(-c2ccc3c(c2)S(=O)(=O)c2ccccc2O3)n1 has an IC50 [2] of 2 nM and an inhibition at 50 µM [14] of 10%.

O=C1c2cc(N3CCSCC3)ccc2S(=O)(=O)c2cc(C3=NCCN3)ccc21 gave an inhibition at 0.2 µM [15] of 10% and an IC50 [2] of 20 nM.

In the case of O=S1(=O)c2cc(C3=NCCN3)ccc2Oc2ccc(C3=NCCN3)cc21, the % inhibition [16] is reported as 5%.

O=C1c2cc(Cl)ccc2S(=O)(=O)c2cc(C3=NCCN3)ccc21 showed an inhibition at 0.2 µM [15] of 3%, an IC50 [2] of 70 nM and a Reversible [17] of 60%.

O=C1c2ccccc2S(=O)(=O)c2cc(-c3ncc[nH]3)ccc21 showed an Inhibition [18] of 44% and an Inhibition [19] of 10%.

With CCCOc1ccc2c(c1)C(=O)c1ccc(C3=NCCN3)cc1S2(=O)=O the IC50 [20] was 9 nM, the Reversible [3] was 2% and the IC50 [21] was “Not Active”. The IC50 [22] was 40 nM.

With Cc1nnc(-c2ccc3c(c2)OOc2ccccc2C3=O)o1 the Reversible [23] was 12%, the IC50 [6] was 2 nM and the Inhibition [24] was “Not Active”.

O=C1c2cc(NCCO)ccc2S(=O)(=O)c2cc(C3=NCCN3)ccc21 was tested, and the IC50 [2] was 40 nM and the IC50 [25] was “Not Active”.

In the case of CCCNc1ccc2c(c1)C(=O)c1ccc(C3=NCCN3)cc1S2(=O)=O, the IC50 [2] is reported as 20 nM, the Reversible [3] is reported as 0% and the Inhibition [26] is reported as 4%.

For CC(C)(C)c1ccc2c(c1)C(=O)c1ccc(C3=NCCN3)cc1S2(=O)=O, the IC50 [2] was 800 nM, the Reversible [3] was 56% and the IC50 [27] was “Not Active”.

For O=C1c2ccccc2S(=O)(=O)c2cc(-c3nnc(C(F)(F)F)o3)ccc21, the inhibition at 0.5 µM [28] was 7% and the inhibition at 0.1 µM [29] was 7%.

From ChEMBL document CHEMBL1129565, “Selective inhibitors of monoamine oxidase. 3. Structure-activity relationship of tricyclics bearing imidazoline, oxadiazole, or tetrazole groups” (J Med Chem, 1996)
